Assay results taken from ChEMBL document CHEMBL1649528 (Antimicrob Agents Chemother, 2009).

Assays:
[1] = tested on: dengue virus type 1; assay: Antiviral activity against Dengue virus 1 infected in human Huh7.5 cells assessed as decrease in viral RNA synthesis at 8 uM after => 20 hrs by luciferase reporter gene assay; format: functional; settings: Huh-7, 20 h
Method in brief: (§1)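 Rluc2A-Rep replicon RNA (10 μg; WNV or DENV-1) electroporated into Huh-7.5 cells, seeded at 4 × 10⁵/well, then treated at once with 8 μM Cs or 1% ethanol. Cells washed with cold PBS and lysed at time points, and lysates frozen at −80°C. Luciferase read on 20 μl lysate. Early signal (1–10 h p.t.) reflects translation and later signal (>10 h) reflects RNA replication.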

[2] = tested on: West Nile virus; assay: Antiviral activity against West Nile virus infected in CyPA-deficient human Huh7.5 cells assessed as decrease in viral replication at 4 uM after 24 hrs by luciferase reporter gene assay; format: functional; settings: Huh-7, 24 h
Method in brief: (§2)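 Huh-7.5 shRNA lines (CyPA knockdown sh-A and control sh-Fluc; puromycin 1 μg/ml) seeded at 2 × 10⁴/well and infected 24 h later with WNV VLP at 1 FFU/cell. Cs (0, 4 or 8 μM) or 1% ethanol added at once. Luciferase read at 24 h p.i. and expressed as % of ethanol-treated sh-Fluc. Mean ± SD of three independent experiments.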

[3] = tested on: dengue virus type 1; assay: Antiviral activity against Dengue virus 1 infected in african green monkey Vero cells assessed as decrease in viral RNA synthesis after 24 hrs by luciferase reporter gene assay; format: functional, organism-based
Method in brief: (§3)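 Stable Rluc-Neo-Rep replicon-bearing Vero cells (DENV-1 or WNV; kept in DMEM/10% FBS with 1 mg/ml G418, 37°C, 5% CO₂) treated with Cs at ≤8 μM. Read-out is replicon Renilla luciferase, and 50% effective concentration is taken from the dose response.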

[4] = tested on: West Nile virus; assay: Antiviral activity against West Nile virus infected in human Huh7.5 cells assessed as decrease in viral RNA synthesis at 8 uM after => 20 hrs by luciferase reporter gene assay; format: functional; settings: Huh-7, 20 h; method in brief: as §1
[5] = tested on: West Nile virus; assay: Antiviral activity against West Nile virus infected in human Huh7.5 cells assessed as decrease in viral replication at 8 uM after 24 hrs by luciferase reporter gene assay; format: functional; settings: Huh-7, 24 h; method in brief: as §2
[6] = tested on: West Nile virus; assay: Antiviral activity against West Nile virus infected in CyPA-deficient human Huh7.5 cells assessed as decrease in viral replication at 8 uM after 24 hrs by luciferase reporter gene assay; format: functional; settings: Huh-7, 24 h; method in brief: as §2
[7] = tested on: Yellow fever virus; assay: microbe, parasite or virus in culture; format: functional; settings: Huh-7, 20 h
[8] = tested on: West Nile virus; assay: Antiviral activity against West Nile virus infected in african green monkey Vero cells assessed as decrease in viral RNA synthesis after 24 hrs by luciferase reporter gene assay; format: functional, organism-based; method in brief: as §3

C/C=C/C[C@@H](C)[C@@H](O)[C@H]1C(=O)N[C@@H](CC)C(=O)N(C)CC(=O)N(C)[C@@H](CC(C)C)C(=O)N[C@@H](C(C)C)C(=O)N(C)[C@@H](CC(C)C)C(=O)N[C@@H](C)C(=O)N[C@H](C)C(=O)N(C)[C@@H](CC(C)C)C(=O)N(C)[C@@H](CC(C)C)C(=O)N(C)[C@@H](C(C)C)C(=O)N1C [CYCLOSPORINE]
inhibition at 8 µM [1]: ≥ 70%
inhibition at 4 µM [2]: 10%
IC50 [3]: ≤ 500 nM
inhibition at 8 µM [4]: ≥ 70%
inhibition at 8 µM [5]: 4%
inhibition at 8 µM [6]: 2%
inhibition at 8 µM [7]: ≥ 70%
IC50 [8]: 8 µM
